Results: ChEMBL document CHEMBL1158489, “Synthesis and evaluation of 4-acyl-2-thiazolylhydrazone derivatives for anti-Toxoplasma efficacy in vitro” (J Med Chem, 2009)
Activity calls are given as the source filed them. The rule behind the calls is not given here.

What was measured:
Toxoplasma gondii [1] = assay: Antiparasitic activity against Toxoplasma gondii 2F tachyzoites infected in HFF assessed as inhibition of tachyzoite host cell invasion at 25 uM treated 20 mins prior to infection measured after 1 hr using DAPI staining by immunofluorescence microscopy relative to control; type: functional; set-up: scale not given: the % may be the effect or the level left
How it was run: (§1)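 Tachyzoites (strain 2F) preincubated with compound or DMSO (final 25 μM) at room temperature 20 min, then added to HFF monolayers; 1 h at 37 °C, 5% CO2, rinsed and fixed. Red/green sequential staining: attached/extracellular parasites labelled Rb anti-p30 with Alexa Fluor 594 (red), penetrated/intracellular green, host nuclei blue. Penetrated and attached counts compared with DMSO control.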

[2] = Cytotoxicity against human HFF by spectrophotometry; type: cell-based; details: HFF cells, read-out: TD50 (the source's name)
[3] = Therapeutic index, ratio of TD50 for human HFF to IC50 for Toxoplasma gondii 2F tachyzoites; details: HFF cells and Toxoplasma gondii 2F tachyzoites, read-out: TI
Toxoplasma gondii [4] = assay: Antiparasitic activity against Toxoplasma gondii 2F tachyzoites infected in HFF assessed as parasite growth inhibition-related decrease in beta-galactosidase activity treated prior to infection measured after 5 days by spectrophotometry; type: functional, organism-based; details: 120 h
Toxoplasma gondii [5] = assay: Antiparasitic activity against Toxoplasma gondii 2F tachyzoites infected in HFF assessed as inhibition of intracellular parasite replication at 25 uM treated 2 hrs postinfection measured after 26 hrs using DAPI staining by fluorescence microscopy relative to control; type: functional, organism-based
How it was run: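 HFF monolayers inoculated with tachyzoites, 2 h incubation, then compound (final 25 μM) or DMSO control added to medium. Replication ran 26 h; monolayers fixed, permeabilized, immunolabelled with Rb anti-p30 (SAG1) and goat anti-rabbit Alexa Fluor 594 (red), imaged by fluorescence.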

Toxoplasma gondii [6] = assay: Antiparasitic activity against Toxoplasma gondii 2F tachyzoites infected in HFF assessed as decrease in parasite penetration and attachment to host cell at 25 uM treated 20 mins prior to infection measured after 1 hr using DAPI staining by immunofluorescence microscopy relative to control; type: functional; set-up: scale not given: the % may be the effect or the level left; how it was run: as §1

| Compound | Activity (Toxoplasma gondii [1]) | CC50 [2] | selectivity ratio [3] | IC50 (Toxoplasma gondii [4]) | IC90 (Toxoplasma gondii [4]) | Activity (Toxoplasma gondii [5]) | Activity (Toxoplasma gondii [6]) |
| --- | --- | --- | --- | --- | --- | --- | --- |
| CC1CC/C(=N/Nc2nc(C(=O)O)cs2)C1 (centres undefined) | 47% | 82 µM | 2 | 38 µM | 70 µM | – | – |
| COc1cc(Cc2cnc(N)nc2N)cc(OC)c1OC [TRIMETHOPRIM] | – | ≥ 320 µM | 41 | 14 µM | – | – | – |
| CCOC(=O)c1csc(N/N=C(\C)c2ccccn2)n1 | 147% | 6 µM | 2 | 3 µM | 7 µM | Active | – |
| CC1CCCC/C1=N/Nc1nc(C(=O)O)cs1 (centres undefined) | – | ≥ 320 µM | 4 | 128 µM | 310 µM | – | – |
| CCOC(=O)c1csc(N/N=C/c2ccc3c(c2)OCO3)n1 | – | ≥ 320 µM | 1 | 479 µM | 2590 µM | – | – |
| O=C(O)c1csc(NN=C2CCCCC2)n1 | 45% | ≥ 320 µM | – | ≥ 320 µM | – | – | – |
| CCOC(=O)c1csc(N/N=C(\C)c2cc3ccccc3oc2=O)n1 | – | ≥ 320 µM | 27 | 21 µM | 55 µM | – | – |
| CCOC(=O)c1csc(N/N=C/c2cccs2)n1 | – | ≥ 320 µM | – | ≥ 320 µM | – | – | – |
| CCOC(=O)c1csc(N/N=C2/CCC(C)C2)n1 (centres undefined) | 48% | ≥ 320 µM | 10 | 59 µM | 190 µM | – | – |
| O=C(O)c1csc(NN=C2CCCCCC2)n1 | – | ≥ 320 µM | 3 | 179 µM | 3870 µM | – | – |
| CCOC(=O)c1csc(N/N=C/c2cccc3ccccc23)n1 | 35% | ≥ 320 µM | 11 | 52 µM | 182 µM | – | 47% |
| CC1CCC/C(=N/Nc2nc(C(=O)O)cs2)C1 (centres undefined) | – | ≥ 320 µM | – | ≥ 320 µM | – | – | – |
| CCOC(=O)c1csc(NN=C2CCCC2)n1 | – | ≥ 320 µM | 6 | 92 µM | 239 µM | – | – |
| CCOC(=O)c1csc(N/N=C(\C)c2ccncc2)n1 | – | ≥ 320 µM | 9 | 64 µM | 188 µM | – | – |
| CC1CCC(=NNc2nc(C(=O)O)cs2)CC1 (centres undefined) | – | ≥ 320 µM | – | ≥ 320 µM | – | – | – |
| CCOC(=O)c1csc(N/N=C2/CCCCC2C)n1 (centres undefined) | – | ≥ 320 µM | 3 | 185 µM | 508 µM | – | – |

| Compound | Activity (Toxoplasma gondii [1]) | CC50 [2] | selectivity ratio [3] | IC50 (Toxoplasma gondii [4]) | IC90 (Toxoplasma gondii [4]) | Activity (Toxoplasma gondii [5]) | Activity (Toxoplasma gondii [6]) |
| --- | --- | --- | --- | --- | --- | --- | --- |
| CCOC(=O)c1csc(N/N=C2/CCCC2C)n1 (centres undefined) | – | ≥ 320 µM | 4 | 130 µM | 248 µM | – | – |
| CCOC(=O)c1csc(N/N=C/c2ccncc2)n1 | 49% | ≥ 320 µM | – | ≥ 320 µM | – | – | – |
| CCOC(=O)c1csc(NN=C2CCCCC2)n1 | 45% | ≥ 320 µM | 4 | 160 µM | 638 µM | – | – |
| CCOC(=O)c1csc(N/N=C/c2c[nH]c3ccccc23)n1 | – | ≥ 320 µM | 2 | 280 µM | 2240 µM | – | – |
| CCOC(=O)c1csc(N/N=C(\C)c2cccs2)n1 | – | ≥ 320 µM | 15 | 37 µM | 136 µM | – | – |
| CC1CCC/C1=N/Nc1nc(C(=O)O)cs1 (centres undefined) | – | ≥ 320 µM | – | ≥ 320 µM | – | – | – |
| CCOC(=O)c1csc(N/N=C/c2cccnc2)n1 | – | ≥ 320 µM | 4 | 162 µM | 398 µM | – | – |
| CCOC(=O)c1csc(N/N=C2/CCCC(C)C2)n1 (centres undefined) | 48% | 84 µM | 6 | 15 µM | 46 µM | – | – |
| CCOC(=O)c1csc(N/N=C(\C)c2ccc3ccccc3c2)n1 | 45% | 127 µM | 3 | 43 µM | 88 µM | – | – |
| CCOC(=O)c1csc(N/N=C/c2ccco2)n1 | – | ≥ 320 µM | – | ≥ 320 µM | – | – | – |
| O=C(O)c1csc(NN=C2CCCC2)n1 | – | ≥ 320 µM | – | ≥ 320 µM | – | – | 47% |
| CCOC(=O)c1csc(NN=C2CCC(C)CC2)n1 (centres undefined) | – | ≥ 320 µM | 9 | 60 µM | 151 µM | – | – |
| CCOC(=O)c1csc(N/N=C(\C)c2ccco2)n1 | – | 241 µM | 5 | 49 µM | 161 µM | – | – |
| CCOC(=O)c1csc(NN=C2CCCCCC2)n1 | – | ≥ 320 µM | 7 | 77 µM | 226 µM | – | – |
| CCOC(=O)c1csc(N/N=C(\C)c2cccnc2)n1 | – | ≥ 320 µM | 17 | 34 µM | 86 µM | – | – |
